Assay results: ChEMBL document CHEMBL1125813, “Preparation and anti-HIV activities of aurintricarboxylic acid fractions and analogues: direct correlation of antiviral potency with molecular weight” (J Med Chem, 1991)
Converted amounts (≈) assume the structure as drawn. “And” between values parts separate entries of the source, which are not always exact repeats. Identical values can stand only once.

Legend:
MT4 [1] = experiment: Inhibitory index for OKT4A mAb binding inhibition in MT-4 cells was determined at a concentration of 100 ug/ml; assay type: functional, Homo sapiens
In short: (§1)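 MT-4 cells, 200 000 in 100 µL PBS, exposed to compound for 10–20 s at 20 °C, stained with anti-OKT4A-FITC for 20 min at 4 °C, washed, formaldehyde-fixed and read by flow cytometry. Index = 1 − (MF with compound − MF IgG-FITC control)/(MF OKT4A only − MF IgG-FITC control), from mean fluorescence intensity.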

MT-4 (human) = experiment: Inhibitory index of HIV-1 binding to MT-4 cells was determined at a concentration of 25 ug/mL
MT4 [2] = experiment: Inhibitory index for OKT4A mAb binding inhibition in MT-4 cells was determined at a concentration of 0.16 ug/ml; assay type: functional, Homo sapiens; in short: as §1
MT4 [3] = experiment: Inhibitory concentration for cytopathicity of HIV-2 (LAV-2ROD) in MT-4 cells; assay type: functional, cell-based, Homo sapiens
In short: (§2)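 MT-4 cells infected with HIV-1 (HTLV-IIIB) or HIV-2 (LAV-2ROD) at 100–500-fold the dose infecting 50% of cells, then cultured with compound. Protection from cytopathicity gives the IC50 (50% inhibitory concentration). Means of at least three experiments.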

[4] = Compound was tested for percent of OKT4A positive cells stained with normal mouse IgG-FITC at a concentration of 4 ug/mL; assay type: functional
In short: (§3)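 MT-4 cells, 200 000 in 100 µL PBS, exposed to compound for 10–20 s at 20 °C, then stained with anti-OKT4A-FITC for 20 min at 4 °C. Cells washed, fixed in 0.37% formaldehyde and analysed by cytofluorometry. Positive cells are those brighter than control cells stained with normal mouse IgG-FITC, which monitors nonspecific labelling.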

HuT78 [5] = experiment: Compound was tested for reduce the number of gaint cells in HIV-2 infected HUT-78 cells cocultured with MOLT -4 cells; assay type: functional, cell-based, Homo sapiens
In short: (§4)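 HUT-78 cells persistently infected with HIV-1 or HIV-2 cocultured with uninfected MOLT-4 (CD4+) cells alongside compound. Syncytium formation and bystander-cell destruction assessed by flow cytometry. IC50 taken as the concentration cutting giant-cell number by 50%.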

MT4 [6] = experiment: Inhibitory index for OKT4A mAb binding inhibition in MT-4 cells was determined at a concentration of 20 ug/ml; assay type: functional, Homo sapiens; in short: as §1
MT4 [7] = experiment: Inhibitory concentration for cell viability in mock-infected MT-4 cells; assay type: functional, cell-based; conditions: Homo sapiens
In short: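 MT-4 cells mock-infected and cultured with compound. Viability measured by MTT tetrazolium colorimetric read-out. Value is the 50% cytotoxic concentration. MT-4 data are means of at least three experiments.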

MT4 [8] = experiment: Inhibitory concentration for cytopathicity of HIV-1 (HTLV-111B) in MT-4 cells; assay type: functional, cell-based, Homo sapiens; in short: as §2
CCRF-CEM = experiment: Inhibitory concentration for cytopathicity of HIV-1 (HTLV-111B) in CEM cells; assay type: functional, cell-based, Homo sapiens
In short: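 CEM cells infected with HIV-1 (HTLV-IIIB) and cultured with compound. Protection from cytopathicity measured by XTT tetrazolium viability assay. IC50 is the concentration giving 50% inhibition. Means of two to four experiments.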

MT4 [9] = experiment: Inhibitory index for OKT4A mAb binding inhibition in MT-4 cells was determined at a concentration of 4 ug/ml; assay type: functional, Homo sapiens; in short: as §1
MT4 [10] = experiment: Inhibitory index for OKT4A mAb binding inhibition in MT-4 cells was determined at a concentration of 0.8 ug/ml; assay type: functional, Homo sapiens; in short: as §1
[11] = Compound was tested for percent of OKT4A positive cells stained with normal mouse IgG-FITC at a concentration of 100 ug/ml; assay type: functional; in short: as §3
HuT78 [12] = experiment: Compound was tested for reduce the number of gaint cells in HIV-1 infected HUT-78 cells cocultured with MOLT -4 cells; assay type: functional, cell-based, Homo sapiens; in short: as §4
[13] = Compound was tested for percent of OKT4A positive cells stained with normal mouse IgG-FITC at a concentration of 0.8 ug/ml; assay type: functional; in short: as §3
[14] = Compound was tested for percent of OKT4A positive cells stained with normal mouse IgG-FITC at a concentration of 0.16 ug/ml; assay type: functional; in short: as §3
[15] = Compound was tested for percent of OKT4A positive cells stained with normal mouse IgG-FITC at a concentration of 20 ug/ml; assay type: functional; in short: as §3

Molecule O=C(O)C1=CC(=C(c2ccc(O)c(C(=O)O)c2)c2ccc(O)c(C(=O)O)c2)C=CC1=O [AURINTRICARBOXYLIC ACID] has an Activity (MT4 [1]) of 0.97, an Inhibitory index (MT-4 (human)) of 0.99 and an Activity (MT4 [2]) of 0. The IC50 (MT4 [3]; Homo sapiens, MT4, read-out: IC50) was 0.85 µg/mL (≈ 2.01 µM), the IC50 (MT4 [3]; mt4) was 1.3 µg/mL (≈ 3.08 µM) and the Activity [4] was 9.2. For the same molecule, the IC50 (HuT78 [5]; Homo sapiens, HuT78, read-out: IC50) was 4 µg/mL (≈ 9.47 µM), the IC50 (HuT78 [5]; hut78) was 4 µg/mL (≈ 9.47 µM) and the Activity (MT4 [6]) was 0.98. For the same molecule, the IC50 (MT4 [7]) was 280 µg/mL (≈ 663 µM), the IC50 (MT4 [8]) was 1.1 µg/mL and 0.5 µg/mL and the IC50 (CCRF-CEM; Homo sapiens, CCRF-CEM, read-out: IC50) was 2.1 µg/mL (≈ 4.97 µM). It also gave an IC50 (CCRF-CEM; ccrf-cem) of 1.2 µg/mL (≈ 2.84 µM), an Activity (MT4 [9]) of 0.91 and an Activity (MT4 [10]) of 0.26. It also gave an Activity [11] of 2.7, an IC50 (HuT78 [12]) of 4 µg/mL (≈ 9.47 µM) and an Activity [13] of 99.2. It also gave an Activity [14] of 99.5 and an Activity [15] of 1.8.
